# According to ChEMBL document CHEMBL5715948, “Tubastatin, a selective histone deacetylase 6 inhibitor shows anti-inflammatory and anti-rheumatic effects” (Int Immunopharmacol, 2013):
# Activity calls are given as the source filed them. No cut-off for these calls is given here.
# Legend:
# [1] = Toxicity in DBA1 mouse semi-therapeutic collagen induced arthritis model assessed as change in body weight at 0.1 mg/kg/day, po QD dosed during day 21 to day 36 post immunization (reference value: -25.03 +/- 5.22%); assay type: organism-based; conditions: in vivo, 384 h, time 16 day
# Rattus norvegicus [2] = assay: Antiinflammatory activity in Wistar rat assessed as inhibition of FCA-induced paw inflammation at 1 mg/kg/day, po […] measured 2 hrs after FCA challenge relative to control; assay type: functional
# How it was run: (§1)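 Male Wistar rats (200–225 g) randomized by paw volume, n = 6. Test agent i.p. daily for 5 days or reference oral on day 5; 1 h after dosing on day 5, 100 μg M. tuberculosis in 50 μl IFA injected sub-plantar into both hind paws. Paw volume plethysmometry at 2, 6, 24 h; % inhibition versus vehicle disease control.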
# Mus musculus [3] = assay: (§2) Anti-rheumatic activity in DBA1 mouse semi-therapeutic collagen induced arthritis model assessed as inhibition of histopathological changes (cartilage erosion, synovial hyperplasia and inflammation) at 0.1 mg/kg/day, po QD dosed during day 21 to day 36 post immunization by hematoxylin and eosin staining based analysis; assay type: functional; conditions: DBA1, 384 h, time 16 day
# How it was run: (§3)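 Histopathology in collagen II/CFA-immunized DBA1 mice (day 21 boost, day 28 LPS i.p.), treated day 21–36, n = 6. Right fore and hind paws taken at sacrifice on day 37, paraffin-embedded, sectioned, H&E-stained and scored for cartilage erosion, synovial hyperplasia, pannus and cell infiltration.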
# Rattus norvegicus [4] = assay: Antiinflammatory activity in Wistar rat assessed as inhibition of FCA-induced paw inflammation at 1 mg/kg/day, […] measured 24 hrs after FCA challenge relative to control; assay type: functional; conditions: route po; how it was run: as §1
# [5] = Toxicity in DBA1 mouse semi-therapeutic collagen induced arthritis model assessed as spleen weight at 0.1 mg/kg/day, po QD dosed during day 21 to day 36 post immunization (reference value: 226.4 +/- 11.03 mg); assay type: organism-based; conditions: in vivo, 384 h, time 16 day
# Mus musculus [6] = assay: Anti-rheumatic activity in DBA1 mouse semi-therapeutic collagen induced arthritis model assessed as mild cartilaginous change like proteoglycan loss at 0.1 mg/kg/day, po QD dosed during day 21 to day 36 post immunization by Safranin O staining analysis; assay type: functional, organism-based; conditions: time 16.0 day
# How it was run: (§4)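 Right fore and hind paws from collagen-induced arthritic DBA1 mice (treated day 21–36, sacrificed day 37) paraffin-sectioned and stained with Safranin O to detect proteoglycan/glycosaminoglycan loss in articular cartilage.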
# [7] = Toxicity in DBA1 mouse semi-therapeutic collagen induced arthritis model assessed as thymus weight at 0.1 mg/kg/day, po QD dosed during day 21 to day 36 post immunization (reference value: 12.20 +/- 1.5 mg); assay type: organism-based; conditions: in vivo, 384 h, time 16 day
# Rattus norvegicus [8] = assay: Antiinflammatory activity in Wistar rat assessed as inhibition of FCA-induced paw inflammation at 1 mg/kg/day, po […] measured 6 hrs after FCA challenge relative to control; assay type: functional; how it was run: as §1
# RAW264.7 [9] = assay: Inhibition of LPS-stimulated NO production in mouse RAW264.7 cells at 10 uM pre-incubated for 24 hrs before LPS-stimulation and measured after 24 hrs post LPS challenge by Griess assay; assay type: functional; conditions: time 48 hrs
# How it was run: (§5)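 RAW 264.7 cells (1 million) in 24-well plates, 24 h settle, compound 24 h, then LPS 100 ng/ml for 24 h. Medium nitrite measured with Griess reagent (1% sulfanilamide, 0.1% naphthylethylenediamine in 2.5% phosphoric acid), 10 min room temperature, absorbance 570 nm, quantified against sodium nitrite standard curve; mean ± SD, n = 3.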
# Mus musculus [10] = assay: Anti-rheumatic activity in DBA1 mouse semi-therapeutic collagen induced arthritis model assessed as inhibition of clinical arthritic scores at 0.1 mg/kg/day, po QD dosed during day 21 to day 36 post immunization by hematoxylin and eosin staining based analysis; assay type: functional; conditions: DBA1, 384 h, time 16 day
# How it was run: (§6)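 Collagen-induced arthritis in female DBA1 mice: collagen II/CFA intradermal at tail base day 0, collagen/IFA boost day 21, LPS 50 μg i.p. day 28; once-daily dosing day 21 to 36, six per group. Arthritic clinical scores followed daily from day 28 to 37; mean ± SEM versus vehicle-treated disease control.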
# Mus musculus [11] = assay: Anti-rheumatic activity in DBA1 mouse semi-therapeutic collagen induced arthritis model assessed as inhibition of IL6 level in paw tissues at 0.1 mg/kg/day, po QD dosed during day 21 to day 36 post immunization by ELISA analysis; assay type: functional; conditions: 384 h, time 16 day
# How it was run: (§7)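 Female DBA1 mice (6–8 weeks) immunized intradermally at tail base on day 0 with bovine type II collagen in CFA, boosted day 21 with collagen in IFA, LPS 50 μg i.p. day 28; dosed day 21–36 (n = 6/group). Day 37 left paws frozen, pulverized in liquid nitrogen, homogenized in T-PER, spun 500 g 10 min 4 °C; supernatant IL-6 by ELISA, normalized per mg protein.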
# Mus musculus [12] = assay: as §2, with “at 30” for “at 0.1”, “mg/kg/day, ip” for “mg/kg/day, po”; assay type: functional; conditions: DBA1, 384 h, time 16 day; how it was run: as §3
# THP-1 [13] = assay: Inhibition of LPS-stimulated IL6 production in PMA-activated human THP-1 cells pre-incubated for 24 hrs before LPS-stimulation and measured after 8 hrs post LPS challenge by ELISA; assay type: functional, cell-based; conditions: time 32.0 hrs
# How it was run: (§8)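 THP-1 cells, 10,000/well, differentiated with 32 nM PMA for 24 h, medium replaced and rested 24 h, then compound 24 h before LPS: 10 ng/ml for 4 h (TNF-α) or 100 ng/ml for 8 h (IL-6). Conditioned medium assayed by human ELISA at 450 nm; mean ± SD, n = 3; IC50 from dose–response.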
# [14] = Toxicity in DBA1 mouse semi-therapeutic collagen induced arthritis model assessed as change in body weight at 30 mg/kg/day, ip QD dosed during day 21 to day 36 post immunization (reference value: -25.03 +/- 5.22%); assay type: organism-based; conditions: in vivo, 384 h, time 16 day
# Mus musculus [15] = assay: Anti-rheumatic activity in DBA1 mouse semi-therapeutic collagen induced arthritis model assessed as mild cartilaginous change like proteoglycan loss at 30 mg/kg/day, ip QD dosed during day 21 to day 36 post immunization by Safranin O staining analysis; assay type: functional, organism-based; conditions: time 16.0 day; how it was run: as §4
# THP-1 [16] = assay: Cytotoxicity in human THP-1 cells at 100 to 100000 nM incubated for 24 hrs by SRB assay; assay type: toxicity, cell-based; conditions: thp-1, 24 h, 100 µM, dose 100-100000 nM
# How it was run: (§9)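 RAW 264.7 (DMEM) or THP-1 (RPMI-1640) cells, 10% FBS, seeded 10,000/well and exposed 24 h to compound in DMSO over 100–100000 nM. SRB staining, absorbance 530 nm; % survival relative to untreated cells, mean ± SD, n = 3.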
# Mus musculus [17] = assay: Anti-rheumatic activity in DBA1 mouse semi-therapeutic collagen induced arthritis model assessed as inhibition of IL6 level in paw tissues at 30 mg/kg/day, ip QD dosed during day 21 to day 36 post immunization by ELISA analysis; assay type: functional; conditions: 384 h, time 16 day; how it was run: as §7
# Rattus norvegicus [18] = assay: Antiinflammatory activity in Wistar rat assessed as inhibition of FCA-induced paw inflammation at 30 mg/kg/day, ip for 5 days and measured 24 hrs after FCA challenge relative to control; assay type: functional; conditions: 120 h, time 5 day; how it was run: as §1
# THP-1 [19] = assay: Inhibition of LPS-stimulated TNFalpha production in PMA-activated human THP-1 cells pre-incubated for 24 hrs before LPS-stimulation and measured after 4 hrs post LPS challenge by ELISA; assay type: functional, cell-based; conditions: time 28.0 hrs; how it was run: as §8
# [20] = Toxicity in DBA1 mouse semi-therapeutic collagen induced arthritis model assessed as spleen weight at 30 mg/kg/day, ip QD dosed during day 21 to day 36 post immunization (reference value: 226.4 +/- 11.03 mg); assay type: organism-based; conditions: in vivo, 384 h, time 16 day
# [21] = Toxicity in DBA1 mouse semi-therapeutic collagen induced arthritis model assessed as thymus weight at 30 mg/kg/day, ip QD dosed during day 21 to day 36 post immunization (reference value: 12.20 +/- 1.5 mg); assay type: organism-based; conditions: in vivo, 384 h, time 16 day
# RAW264.7 [22] = assay: Inhibition of LPS-stimulated NO production in mouse RAW264.7 cells pre-incubated for 24 hrs before LPS-stimulation and measured after 24 hrs post LPS challenge by Griess assay; assay type: functional, cell-based; conditions: time 48.0 hrs; how it was run: as §5
# Rattus norvegicus [23] = assay: Antiinflammatory activity in Wistar rat assessed as inhibition of FCA-induced paw inflammation at 30 mg/kg/day, ip for 5 days measured 2 hrs after FCA challenge relative to control; assay type: functional; conditions: 120 h, time 5 day; how it was run: as §1
# Rattus norvegicus [24] = assay: Antiinflammatory activity in Wistar rat assessed as inhibition of FCA-induced paw inflammation at 30 mg/kg/day, ip for 5 days and measured 6 hrs after FCA challenge relative to control; assay type: functional; conditions: 120 h, time 5 day; how it was run: as §1
# Mus musculus [25] = assay: Anti-rheumatic activity in DBA1 mouse semi-therapeutic collagen induced arthritis model assessed as inhibition of clinical arthritic scores at 30 mg/kg/day, ip QD dosed during day 21 to day 36 post immunization by hematoxylin and eosin staining based analysis; assay type: functional; conditions: DBA1, 384 h, time 16 day; how it was run: as §6
# RAW264.7 [26] = assay: Cytotoxicity in mouse RAW264.7 cells at 100 to 100000 nM incubated for 24 hrs by SRB assay; assay type: toxicity, cell-based; conditions: raw264.7, 24 h, 100 µM, dose 100-100000 nM; how it was run: as §9
smiles,measurement,setting,value
C[C@@H]1C[C@H]2[C@@H]3CCC4=CC(=O)C=C[C@]4(C)[C@@]3(F)[C@@H](O)C[C@]2(C)[C@@]1(O)C(=O)CO [DEXAMETHASONE],Activity,[1],-13.9%
same,inhibition in vivo at 1 mg/kg/day,Rattus norvegicus [2],65.4%
same,inhibition in vivo at 0.1 mg/kg/day,Mus musculus [3],100%
same,inhibition in vivo at 1 mg/kg/day,Rattus norvegicus [4],49.5%
same,Activity,[5],52.5 mg
same,Activity,Mus musculus [6],Active
same,Activity,[7],6.5 mg
same,inhibition in vivo at 1 mg/kg/day,Rattus norvegicus [8],90.5%
same,inhibition at 10 µM,RAW264.7 [9],36%
same,inhibition in vivo at 0.1 mg/kg/day,Mus musculus [10],92%
same,inhibition in vivo at 0.1 mg/kg/day,Mus musculus [11],66%
CN1CCc2c(c3ccccc3n2Cc2ccc(C(=O)NO)cc2)C1 [TUBASTATIN A],inhibition in vivo at 30 mg/kg/day,Mus musculus [12],71%
same,inhibition,THP-1 [13],Dose-Dependent Effect
same,Activity,[14],-1.07%
same,Activity,Mus musculus [15],Active
same,Activity,THP-1 [16],Non-Toxic
same,inhibition in vivo at 30 mg/kg/day,Mus musculus [17],59%
same,inhibition in vivo at 30 mg/kg/day,Rattus norvegicus [18],38.6%
same,inhibition,THP-1 [19],Dose-Dependent Effect
same,Activity,[20],182 mg
same,Activity,[21],17.5 mg
same,inhibition,RAW264.7 [22],Dose-Dependent Effect
same,inhibition in vivo at 30 mg/kg/day,Rattus norvegicus [23],71.9%
same,inhibition in vivo at 30 mg/kg/day,Rattus norvegicus [24],40.3%
same,inhibition in vivo at 30 mg/kg/day,Mus musculus [25],73%
same,inhibition at 10 µM,RAW264.7 [9],66%
same,Activity,RAW264.7 [26],Non-Toxic
